Laboratory results from ChEMBL document CHEMBL1125457, “Inhibitors of acyl-CoA:cholesterol acyltransferase. 1. Identification and structure-activity relationships of a novel series of fatty acid anilide hypocholesterolemic agents” (J Med Chem, 1992).

How the values were obtained:
[1] = biological target: T1, O-acyltransferase (Oryctolagus cuniculus, UniProt G1SFD9); experiment: In vitro inhibition of acyl coenzyme A:cholesterol acyltransferase, in intestinal microsomes isolated from cholesterol-fed rabbits; parameters: species or system Intestine
Summary of the method: (§1)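 Rabbit intestinal mucosa scraped, washed, homogenized in phosphate/KCl/EDTA/sucrose buffer; microsomes pelleted at 100000g and stored at -70 °C. Microsomes (0.3 mg protein) with BSA (0.5 mg) and inhibitor in DMSO/Tween-20 preincubated 5 min at 37 °C. [1-14C]oleoyl-CoA (10 nmol, 0.05 μCi) then added for 5 min. Cholesteryl oleate extracted, separated by TLC and counted by scintillation. Four dilutions per compound, in triplicate.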

[2] = species on record: Rattus norvegicus; experiment: Percent change in total cholesterol (TC) in cholic acid (0.3%) -cholesterol (1.5%) -peanut oil(5.5%) -fed rats.; format: functional
Summary of the method: (§2)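 Rats fed ad libitum for 1 week on a diet with peanut oil (5.5%), cholesterol (1.5%) and cholic acid (0.3%), with compound mixed in at 0.05% of the diet. Sacrificed in the fed state. Plasma total and/or HDL cholesterol measured as percent change versus cholesterol-fed controls. Significance by ANOVA followed by Fisher's multiple range test, p < 0.05.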

[3] = biological target: T1, O-acyltransferase; experiment: Tested in vitro to inhibit Acyl coenzyme A:cholesterol acyltransferase in intestinal microsomes isolated from cholesterol-fed rabbits.; parameters: species or system Intestine; summary of the method: as §1
[4] = species on record: Rattus norvegicus; experiment: Percent change in high density lipoprotein (HDL-cholesterol in cholesterol-fed rats.; format: functional; summary of the method: as §2

T1 sequence (G1SFD9 1-524): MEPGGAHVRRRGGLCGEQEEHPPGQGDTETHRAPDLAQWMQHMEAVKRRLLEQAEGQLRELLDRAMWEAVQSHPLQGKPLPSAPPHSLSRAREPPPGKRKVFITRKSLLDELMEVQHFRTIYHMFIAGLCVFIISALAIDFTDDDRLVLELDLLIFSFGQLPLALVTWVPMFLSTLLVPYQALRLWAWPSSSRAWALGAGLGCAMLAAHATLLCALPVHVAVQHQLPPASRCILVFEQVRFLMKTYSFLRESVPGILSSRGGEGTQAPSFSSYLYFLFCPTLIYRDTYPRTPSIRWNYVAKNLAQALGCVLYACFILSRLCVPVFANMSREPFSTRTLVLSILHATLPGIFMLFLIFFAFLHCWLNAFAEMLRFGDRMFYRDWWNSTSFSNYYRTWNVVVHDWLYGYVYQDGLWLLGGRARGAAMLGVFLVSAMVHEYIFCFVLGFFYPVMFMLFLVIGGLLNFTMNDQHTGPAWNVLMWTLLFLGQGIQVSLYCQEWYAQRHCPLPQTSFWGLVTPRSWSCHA

| SMILES | IC50 [1] | Change [2] | IC50 [3] | Change [4] |
| --- | --- | --- | --- | --- |
| CCCCCCCCCCC1(C(=O)Nc2c(OC)cc(OC)cc2OC)CCCCC1 | 70 nM | -43% | – | – |
| CCCCCCCCCCC(C)(C)C(=O)Nc1c(C)cccc1Cl | 750 nM | – | – | – |
| CCCCCCCCCC(C)(C)C(=O)Nc1c(OC)cc(OC)cc1OC | – | -53% | 59 nM | 86% |
| CCCCCCCCCCCCC1(C(=O)Nc2c(OC)cc(OC)cc2OC)CC1 | 58 nM | -40% | – | 27% |
| CCCCCCCCCCC(C)(C)C(=O)Nc1c(C(C)C)cccc1C(C)C | 210 nM | – | – | – |
| CCCCCCCCCCCCCCC(C)C(=O)Nc1c(OC)cc(OC)cc1OC (configuration not stated) | 31 nM | – | – | – |
| CCCCCCCCCCC(C)(C)C(=O)Nc1c(OC)cc(OC)cc1OCCCCCCC | 140 nM | – | – | – |
| CCCCCCCC/C=C/CCCCCCCC(=O)Nc1ccccc1C(C)C | 600 nM | – | – | – |
| CCCCCCCC/C=C/CCCCCCCC(=O)Nc1cc(C(=O)OC)c(OC)cc1OC | 1100 nM | – | – | – |
| CCCCCCCC/C=C/CCCCCCCC(=O)Nc1ccc(OC)cc1OC | 3000 nM | – | – | – |
| CCCCCCCCCCC(C)(C)C(=O)Nc1ccc(C)cc1C | 680 nM | – | – | – |
| CCCCCCCC/C=C/CCCCCCCC(=O)Nc1c(C)cccc1C(C)C | 23 nM | -45% | – | – |
| CCCCCCCCCCC(CC)(CC)C(=O)Nc1c(OC)cc(OC)cc1OC | 97 nM | – | – | – |
| CCCCCCCCCCCCCCC1(C(=O)Nc2c(OC)cc(OC)cc2OC)CC1 | 49 nM | -43% | – | 16% |
| CCCCCCCCCCC(CC)C(=O)Nc1c(OC)cc(OC)cc1OC (configuration not stated) | – | – | 73 nM | – |
| CCCCCCCCCCCCCC(=O)Nc1c(OC)cc(OC)cc1OC | 190 nM | -44% | – | – |
| CCCCCCCCCCC(C)(C)C(=O)Nc1c(C)cc(C)cc1C | 194 nM | – | – | – |
| CCCCCCCCC(C)(C)C(=O)Nc1c(OC)cc(OC)cc1OC | 59 nM | -43% | – | 53% |
| CCCCCCCC/C=C/CCCCCCCC(=O)Nc1c(F)cc(F)cc1F | – | 2% | 6300 nM | – |
| CCCCCCCC/C=C/CCCCCCCC(=O)Nc1c(C(C)C)cccc1C(C)C | 7 nM | -21% | – | – |
| CCCCCCCC/C=C\CCCCCCCC(=O)Nc1c(C)cccc1C | – | -38% | 43 nM | – |
| CCCCCCCC/C=C/CCCCCCCC(=O)Nc1cc(C(=O)OC)c(C)cc1C | 60 nM | -41% | – | – |
| CCCCCCCCCCC(C)(C)C(=O)Nc1c(C)cccc1C(C)C | 240 nM | – | – | – |
| CCCCCCCCCCC1(C(=O)Nc2c(OC)cc(OC)cc2OC)CCCCCC1 | 93 nM | -42% | – | 9% |
| C=C(CCCCCCCCCC)C(=O)Nc1c(OC)cc(OC)cc1OC | 200 nM | – | – | – |

| SMILES | IC50 [1] | Change [2] | IC50 [3] | Change [4] |
| --- | --- | --- | --- | --- |
| CCCCCCCC/C=C/CCCCCCCC(=O)Nc1ccc(CC(=O)OCC)c(C)c1 | 3000 nM | -10% | – | – |
| CCCCCCCCCCC1(C(=O)Nc2c(OC)cc(OC)cc2OC)CCCC1 | 32 nM | -67% | – | 45% |
| CCCCCCCCCCC(C)(C)C(=O)Nc1c(C)cc(Br)cc1C | 410 nM | – | – | – |
| CCCCCCCCCCC(C)(C)C(=O)Nc1c(CC)cccc1CC | 390 nM | – | – | – |
| CCCCCCCCCCC(C)(C)C(=O)Nc1c(C)cccc1OCC | 180 nM | – | – | – |
| CCCCCCCCCCC(C)(C)C(=O)Nc1c(C)cccc1C | 1300 nM | – | – | – |
| CCCCCCCCCCC(C)(C)C(=O)Nc1c(C)cccc1OC | 210 nM | – | – | – |
| CCCCCCCCCCC(C)(C)C(=O)Nc1c(O)cc(OC)cc1OC | 590 nM | – | – | – |
| CCCCCCCCCCCCCCC(C)(C)C(=O)Nc1c(OC)cc(OC)cc1OC | 44 nM | -55% | – | 26% |
| CCCCCCCC/C=C/CCCCCCCC(=O)Nc1cc(C(=O)OC)ccc1OC | 430 nM | – | – | – |
| CCCCCCCC/C=C/CCCCCCCC(=O)Nc1c(O)cc(OC)cc1OC | 150 nM | – | – | – |
| CCCCCCCCCCC(C)(C)C(=O)Nc1ccc(C)c(C)c1 | 1660 nM | – | – | – |
| CCCCCCCCCCC(C)(C)C(=O)Nc1c(OC)cc(OC)cc1OC [CL-976] | – | – | – | 94% |
| CCCCCCCC/C=C/CCCCCCCC(=O)Nc1ccccc1CC | 1200 nM | – | – | – |
| CCCCCCCCCCCCCCC(=O)Nc1c(OC)cc(OC)cc1OC | 65 nM | – | – | – |
| CCCCCCCC/C=C/CCCCCCCC(=O)Nc1c(C)cccc1OCC | 15 nM | -45% | – | – |
| CCCCCCCCCCC(C)(C)C(=O)Nc1cc(C(=O)OC)ccc1OC | 130 nM | – | – | – |
| CCCCCCCC/C=C/CCCCCCCC(=O)Nc1cccc2c1CCCC2 | 350 nM | – | – | – |
| CCCCCCCCCCC(C)(C)C(=O)Nc1c(F)cc(F)cc1F | 260 nM | – | – | – |
| CCCCCCCCCCC(C)C(=O)Nc1c(OC)cc(OC)cc1OC (configuration not stated) | – | – | 90 nM | – |
| CCCCCCCCCCCCCCCCCC(=O)Nc1c(OC)cc(OC)cc1OC | 52 nM | -11% | – | 31% |
| CCCCCCCC/C=C/CCCCCCCC(=O)Nc1c(Cl)cc(Cl)cc1Cl | 30 nM | -44% | – | – |
| CCCCCCCC/C=C/CCCCCCCC(=O)Nc1c(OC)cc(OC)cc1OC | – | -38% | 51 nM | – |
| CCCCCCCCCCCCCCCCC(C)(C)C(=O)Nc1c(OC)cc(OC)cc1OC | 87 nM | -34% | – | 13% |
| CCCCCCCC/C=C/CCCCCCC(C)(C)C(=O)Nc1c(OC)cc(OC)cc1OC | 44 nM | -60% | – | – |

| SMILES | IC50 [1] | Change [2] | IC50 [3] | Change [4] |
| --- | --- | --- | --- | --- |
| CCCCCCCCCCCCC(CC)C(=O)Nc1c(OC)cc(OC)cc1OC (configuration not stated) | 52 nM | -11% | – | – |
| CCCCCCCCCCC(C)(C)C(=O)Nc1c(OC)cc(OC)cc1OCC(=O)O | > 1000 nM | – | – | – |
| CCCCCCCC/C=C/CCCCCCCC(=O)Nc1ccccc1OC | 8000 nM | – | – | – |
| CCCCCCCC/C=C/CCCCCCCC(=O)Nc1ccc(C)cc1C(=O)OC | 9200 nM | – | – | – |
| CCCCCCCC/C=C/CCCCCCC(C)C(=O)Nc1c(OC)cc(OC)cc1OC (configuration not stated) | 36 nM | -40% | – | – |
| CCCCCCCCCCCCC(C)(C)C(=O)Nc1c(OC)cc(OC)cc1OC | 63 nM | -45% | – | 19% |
| CCCCCCCC/C=C/CCCCCCCC(=O)Nc1cc(OC)c(OC)cc1OC | 1100 nM | – | – | – |
| CCCCCCCC/C=C/CCCCCCCC(=O)Nc1c(C)cc(C)cc1C | 700 nM | -27% | – | – |
| CCCCCCCCCCC(C)(C)C(=O)Nc1c(OC)cc(OC)cc1OCC(=O)OC | 2300 nM | – | – | – |
| CCCCCCCCCCC1(C(=O)Nc2c(OC)cc(OC)cc2OC)CCC1 | 39 nM | -57% | – | 73% |
| CCCCCCCC/C=C/CCCCCCCC(=O)Nc1ccc(OC)c(OC)c1 | – | – | 4500 nM | – |
| CCCCCCCC/C=C/CCCCCCCC(=O)Nc1c(C)cccc1OC | 20 nM | -30% | – | – |
| CCCCCCCC(C)(C)C(=O)Nc1c(OC)cc(OC)cc1OC | 180 nM | -13% | – | 2% |
| CCCCCCCC/C=C/CCCCCCCC(=O)Nc1c(CC)cccc1CC | 17 nM | -51% | – | – |
| CCCCCCCCCCCCCCCC(=O)Nc1c(OC)cc(OC)cc1OC | 54 nM | -38% | – | – |
| CCCCCCCC/C=C/CCCCCCCC(=O)Nc1cc(Cl)c(OC)cc1OC | 520 nM | -7% | – | – |
| CCCCCCCC/C=C/CCCCCCCC(=O)Nc1cccc(C)c1[N+](=O)[O-] | 12000 nM | – | – | – |
| CCCCCCCCCCCCC(C)C(=O)Nc1c(OC)cc(OC)cc1OC (configuration not stated) | – | -39% | – | – |
| CCCCCCCC/C=C/CCCCCCCC(=O)Nc1ccc(F)cc1F | 32000 nM | -19% | – | – |
| CCCCCCCC/C=C/CCCCCCCC(=O)Nc1ccccc1Cl | 75000 nM | – | – | – |
| CCCCCCCC/C=C/CCCCCCCC(=O)Nc1ccccc1-c1ccccc1 | 910 nM | – | – | – |
| CCCCCCCC/C=C/CCCCCCCC(=O)Nc1ccccc1C(=O)c1ccccc1 | > 10000 nM | – | – | – |
| CCCCCCCC/C=C/CCCCCCCC(=O)Nc1cccc(C(=O)OC)c1C | > 5000 nM | – | – | – |
